Assay outcomes from PubChem BioAssay.
This is a sample that favours compounds with a hit; in the whole collection about 1.6% have one here.
SENP1 FRET inh: human SENP1 catalytic domain inhibitors, primary screen, biochemical, FRET, uHTS; Sentrin-specific protease 1 (Homo sapiens), Q9P0U3; recombinant SENP1 catalytic domain, CyPet-SUMO1-YPet FRET cleavage; inhibition, % at 10 µM; actives 0.21% (n = 360,000); AID 624204, 2012;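 active means inhibition at least 30% at 10 µM, raw YFP signal under a set limit, fluorescence ratio 0.5 to 1.5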;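 further: 0% = enzyme with DMSO and 100% = no enzyme wells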
Target sequence (Q9P0U3 419-644 limits assumed): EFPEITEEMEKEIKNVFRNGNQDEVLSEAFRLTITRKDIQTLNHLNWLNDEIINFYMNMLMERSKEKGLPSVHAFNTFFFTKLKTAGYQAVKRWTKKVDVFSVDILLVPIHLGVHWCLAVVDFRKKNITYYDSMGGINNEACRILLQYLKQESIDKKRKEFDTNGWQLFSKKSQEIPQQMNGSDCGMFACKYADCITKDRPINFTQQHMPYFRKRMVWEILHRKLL
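Material – human SENP1 catalytic domain · Input – SENP1 enzyme, 20 pM final · Compound dosing – single concentration of 10 µM compound, 0.5% DMSO final · Timing – enzyme reaction for 50 min at room temperature, dark · Measured by – FRET fluorescence in CFP and YFP emission channels · Control set – no-enzyme wells low, DMSO-plus-enzyme wells high control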
Rpn11 block: Rpn11 (PSMD14) deubiquitinase inhibitors, primary screen, biochemical, fluorescence polarization, uHTS | human 26S proteasome, Ub4-pepOG fluorescence polarization; 20S core pre-blocked with epoxomicin | AID 588493, 2011 | actives 0.59% (n = 360,000) | inhibition, % at 20 µM;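 active means inhibition at 20 µM, scaled to each plate's controls, above about 33%, limit read from the data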
Target sequence (O00487 whole entry, looked up): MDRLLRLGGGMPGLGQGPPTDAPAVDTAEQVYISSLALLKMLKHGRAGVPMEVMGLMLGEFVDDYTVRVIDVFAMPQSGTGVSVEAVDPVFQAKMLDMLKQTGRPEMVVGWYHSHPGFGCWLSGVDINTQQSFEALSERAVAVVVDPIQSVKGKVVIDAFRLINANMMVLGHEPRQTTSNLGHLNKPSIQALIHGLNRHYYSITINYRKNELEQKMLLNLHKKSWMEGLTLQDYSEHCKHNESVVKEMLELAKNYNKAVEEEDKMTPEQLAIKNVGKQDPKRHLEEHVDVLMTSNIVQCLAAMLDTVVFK
TPT1 inh: Candida albicans TPT1 enzyme inhibitors, primary screen, biochemical, fluorescence polarization; recombinant caTPT1, FP RNA substrate dephosphorylation; AID 1962, 2009; actives 0.81% (n = 300,000); tRNA 2'-phosphotransferase TPT1 (Candida albicans SC5314); inhibition, % at 5 µM;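 active means inhibition above the mean of all tested compounds plus 3 SD, set per screening campaign, cut at about 24% in these data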;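 further: plate controls were DMSO alone for no effect and ferristatin control at 100 nM for full effect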
HNF4A DNA FP: change in binding of human HNF4A to DNA, primary screen, biochemical, fluorescence polarization, FITC-DNA; Hepatocyte nuclear factor 4-alpha (Homo sapiens), P41235; 1 h; activity change, % at 10 µM; actives 0.3% (n = 360,000); AID 1224865, 2016; in the data active means activity change above about 30%, passing the limit was not always enough
CSN deneddyl inh: inhibitors of CSN-mediated cullin deneddylation, primary screen, biochemical, fluorescence polarization, uHTS; COP9 signalosome complex subunit 5 (Homo sapiens), Q92905; inhibition, % at 12.5 µM; AID 651999, 2013; actives 0.38% (n = 360,000); Purified CSN, SCF-Nedd8-OG deneddylation;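 active means pattern-corrected inhibition above about 35%, with an unprinted fluorescence ratio check between 0.5 and 1.5, limit read from the data, passing the limit was not always enough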;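 further: 0% = enzyme with substrate and 100% = substrate without enzyme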
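Assay system: purified human Csn5 enzyme expressed in HEK293T cells; Input: 0.24 nM Csn5 enzyme, final concentration; Reagent: 10 nM SCFSkp2-Nedd8OG; Compound dosing: 12.5 µM single point; Times: reaction 90 min, room temperature; Technique: fluorescence polarization readout.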
SENP1 conf: human SENP1 catalytic domain inhibitors, confirmation, biochemical, FRET endpoint, single concentration | actives 34% (n = 520) | inhibition, % at 10 µM | recombinant SENP1, CyPet-SUMO1-YPet FRET cleavage | shares compounds with SENP1 FRET inh; in the data active means inhibition mostly above about 35%, no sharp cut-off; inactive means mostly below about 32%;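 further: 0% = enzyme with DMSO and 100% = no enzyme control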
SENP1 kin conf: human SENP1 catalytic domain inhibitors, confirmation, biochemical, kinetic FRET, single concentration. recombinant SENP1, CyPet-SUMO1-YPet FRET kinetic cleavage. AID 651690, 2012. inhibition, % at 10 µM. shares compounds with SENP1 FRET inh. actives 26% (n = 520); in the data active means inhibition mostly above about 32%, no sharp cut-off; inactive means mostly below about 29%;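 further: 0% = DMSO with enzyme and 100% = no enzyme substrate only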
HNF4a DNA conf: change in HNF4A binding to DNA, retest, confirmation, biochemical, fluorescence polarization, FITC-DNA; shares compounds with HNF4A DNA FP; 1 h; activity change, % at 12.5 µM; actives 99% (n = 210); call rule not given here
An asterisk follows results filed as active; nt = no result given.

SMILES | SENP1 FRET inh | Rpn11 block | TPT1 inh | HNF4A DNA FP | CSN deneddyl inh | SENP1 conf | SENP1 kin conf | others
COCC(C)N=C1NN=C(c2c[nH]c3ccccc23)CS1 (centres undefined) | 0 | 8 | 4 | -1 | 5 | nt | nt
O=C(c1ccc([N+](=O)[O-])s1)N1CCc2ccccc21 | 55* | nt | 1 | 67* | 19 | 11 | 11 | HNF4a DNA conf=53*
CCOC(=O)C1=C(C)OC(N)=C(C#N)C1c1ccc(O)c(OC)c1 (centres undefined) | -93 | 6 | -1 | 0 | 0 | nt | nt
O=C(Nc1nc(-c2ccc(Cl)s2)cs1)c1ccco1 | -11 | 8 | 4 | -3 | -4 | nt | nt
CCc1cccc(CC)c1-n1c(SCC(=O)N2CCc3ccccc3C2)nnc1-c1cccnc1 | 37* | nt | 17 | 20 | 17 | 11 | 14
O=C(Nc1ccc(F)cc1)C(c1ccnc2ccccc12)N1CCN(CC(=O)N2CCCC2)CC1 (centres undefined) | 0 | nt | nt | 1 | -1 | nt | nt
COc1ccc2oc(=O)c(/C(N)=N/NC(=O)c3ccncc3)cc2c1 | 37* | 14 | -1 | 5 | 6 | 8 | 9
CCCCCC(=O)N1C[C@@H](n2cc(-c3ccc(F)cc3)nn2)[C@H](O)C[C@@H]1c1ccc(OC)cc1 | 1 | -1 | nt | -3 | 2 | nt | nt
CCCCN1C(=O)C(O)(CC(=O)c2c(C)coc2C)c2ccccc21 (centres undefined) | 1 | -8 | -1 | 0 | 2 | nt | nt
CCOc1cc(N2CCOCC2)c(OCC)cc1NC(=O)CCS(=O)(=O)c1ccc(Cl)cc1 | 37* | 3 | 0 | 1 | -6 | 14 | 14
CSc1cccc(NC(=O)C2CCN(S(=O)(=O)c3ccc4c(c3)NC(=O)CO4)CC2)c1 | 0 | -8 | 0 | 7 | 2 | nt | nt
Nc1ccc2ccccc2c1[N+](=O)[O-] | 2 | 4 | nt | 0 | 1 | nt | nt
CCN(CC)S(=O)(=O)c1cc([N+](=O)[O-])ccc1N=Nc1c(O)[nH]c2ccccc12 | 46* | 14 | 8 | 5 | -5 | 4 | 3
CC1(Cc2ccccc2F)C(=O)Nc2c(Cl)ccc(Cl)c21 (centres undefined) | 5 | 3 | nt | -2 | 1 | nt | nt
Cc1ccc(CN2C(=O)CSCC2(C)C(=O)Nc2c(C)cccc2C)cc1 (centres undefined) | -3 | nt | nt | 7 | 0 | nt | nt
O=C(N/N=C/c1ccc(N2CCOCC2)cc1)c1cccs1 | 32* | 19 | 10 | 2 | 1 | 15 | 13
Cc1nn(-c2ccccc2)c(Cl)c1/C=N/Nc1nc2ccccc2n1C | 33* | 10 | 2 | -1 | 2 | 6 | 2
O=C(O)c1ccc(N/N=C/c2cccc3nccnc23)cc1 | 53* | 1 | 8 | -2 | -4 | 46* | 39*
Nc1ccccc1C=C1Cc2ccccc2C1=O | 56* | 19 | nt | -3 | 9 | 10 | -5
O=c1[nH]c2cc3ccccc3cc2nc1-c1nnnn1C1CCCC1 | 70* | nt | nt | -8 | 1 | 125* | 78*
Cn1c(=O)c2[nH]c(-c3ccccc3Cl)c(O)c2n(C)c1=O | 32* | -16 | -30 | 0 | -4 | 11 | 16
Cc1nc2ccc(NS(=O)(=O)c3ccc(F)c(F)c3)cc2s1 | 54* | 16 | nt | 15 | 8 | 37 | 33
O=C1C=Cc2ccccc2/C1=C/c1[nH]c(=O)[nH]c1O | 60* | 9 | 3 | 5 | -2 | 104* | 76*
COC(=O)c1ccc(-c2nc(O)c(C)s2)cc1 | 41* | 4 | 15 | 2 | -4 | 87* | 56*
CC(=O)Nc1cc(NC(C)=O)cc(C(=O)OCC(=O)c2ccc3c(c2)NC(=O)CO3)c1 | 0 | 6 | -3 | 7 | -2 | nt | nt
SMILES | SENP1 FRET inh | Rpn11 block | TPT1 inh | HNF4A DNA FP | CSN deneddyl inh | SENP1 conf | SENP1 kin conf | others
CCN1/C(=C/C=C2/SC(=Nc3cccc4ncccc34)N(C)C2=O)Sc2ccccc21 | 37* | nt | nt | 104 | 50* | 4 | 8
COC(=O)/C=C/c1ccc2c(c1)OCO2 | 2 | 2 | 5 | 0 | -9 | nt | nt
O=S(=O)(O)c1cc(O)c2c(O)c(N=Nc3cc(Cl)ccc3O)c(S(=O)(=O)O)cc2c1 | -1 | 1 | -4 | -51 | 32 | nt | nt
Cc1cc(=O)[nH]c2sc(C(=O)N3c4ccccc4CC3C)c(N)c12 (centres undefined) | 0 | -6 | nt | 1 | -2 | nt | nt
CCOC(=O)c1c2c3c(c(Cl)ccc3[nH]c1=O)C(=O)c1ccccc1-2 | 57* | -10 | nt | -11 | -3 | 40* | 24
O=C1C=C(NCc2ccc3c(c2)OCO3)CC(c2ccccc2)C1 (centres undefined) | nt | nt | -5 | nt | nt | nt | nt
Cc1ccc(-c2ccc(SCC(=O)N3CCN(c4ccccc4)CC3)nn2)cc1 | 32* | -8 | -5 | 1 | -14 | 9 | 13
CCC(/C=C1\Sc2ccc(OC)cc2N1CC)=C\c1sc2ccc(OC)cc2[n+]1CCCS(=O)(=O)[O-] | -27 | 0 | 3 | 6 | 0 | nt | nt
COc1ccc(O)c(C(=O)c2cc(C#N)c(=O)n(CC3CCCO3)c2)c1 (centres undefined) | 39* | 2 | -1 | 3 | 1 | 30 | 36*
O=C(Nc1ccc2c(c1)OCO2)C(=O)c1c[nH]c2ccccc12 | 31* | 23 | 13 | 9 | 9 | 37 | 32*
